The test system of assay [1] is KB. Description: Ratio of VP16 IC50 to compound IC50 for human KB cells. In kind it is functional.
Assay [2] deals with T1, DNA topoisomerase 1 (Homo sapiens) (UniProt P11387).
T1 sequence (whole entry): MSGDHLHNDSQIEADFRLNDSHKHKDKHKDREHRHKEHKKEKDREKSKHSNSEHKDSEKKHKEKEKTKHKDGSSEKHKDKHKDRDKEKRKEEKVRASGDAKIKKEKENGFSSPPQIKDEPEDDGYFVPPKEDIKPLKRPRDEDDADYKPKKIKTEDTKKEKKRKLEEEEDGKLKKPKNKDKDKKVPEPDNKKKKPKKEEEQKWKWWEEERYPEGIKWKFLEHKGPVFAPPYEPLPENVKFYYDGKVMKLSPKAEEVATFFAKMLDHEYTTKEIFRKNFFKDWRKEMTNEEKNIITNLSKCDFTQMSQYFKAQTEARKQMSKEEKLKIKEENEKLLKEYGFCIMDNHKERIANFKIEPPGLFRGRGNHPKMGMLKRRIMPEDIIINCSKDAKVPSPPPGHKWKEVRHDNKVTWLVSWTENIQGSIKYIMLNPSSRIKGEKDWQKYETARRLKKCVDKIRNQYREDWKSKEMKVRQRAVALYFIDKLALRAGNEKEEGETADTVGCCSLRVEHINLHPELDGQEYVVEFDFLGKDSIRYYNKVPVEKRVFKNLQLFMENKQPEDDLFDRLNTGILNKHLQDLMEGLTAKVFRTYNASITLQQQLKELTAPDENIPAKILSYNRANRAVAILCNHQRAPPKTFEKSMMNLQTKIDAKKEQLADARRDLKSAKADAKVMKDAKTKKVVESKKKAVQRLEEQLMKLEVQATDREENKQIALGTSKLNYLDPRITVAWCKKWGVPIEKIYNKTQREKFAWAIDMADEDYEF
Description: Inhibition of recombinant DNA topoisomerase1-mediated topo1-linked DNA relegation activity at 25 uM after 30 mins by […]. In a few lines: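 Suicide topo I cleavage complex pre-formed on radiolabeled oligoduplex. Religation started by adding 5 pmol of 13-mer ON6 with compound present, at 37 °C. 25-mer religation product resolved on 20% urea/polyacrylamide gel and quantified by phosphorimager.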

Assay [3] in a line: Inhibition of DNA topoisomerase 2-mediated [alpha32P]dCTP-labelled pBR322 cleavage up to 25 uM after 30 mins by agarose gel electrophoresis.
Assay [4] can be described thus: Inhibition of DNA topoisomerase 2-mediated relegation activity at 250 uM after 30 mins by agarose gel electrophoresis.
Assay [5] is described as follows: Antiproliferative activity against human partially revertant camptothecin-resistant KBCPT100 cells after 72 hrs by […] blue dye assay. The settings on record: KBCPT100, 72 h. It counts as functional, cell-based. The procedure, abridged: (§1)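 KB, etoposide-resistant KB/7D (kept in 7 µM etoposide), CPT-resistant KB CPT 100 (kept in 100 nM CPT) and revertant KB CPT 100rev cells, all grown in RPMI 1640 with 10% FBS. Log-phase cells seeded at 5000 cells/mL and exposed to a range of drug concentrations for 72 h. Growth read by […] blue dye assay; IC50 = 50% growth inhibition. Resistance ratio = KBCPT100 IC50 over KB IC50.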

For assay [6], the target named is T1, DNA topoisomerase 1 (Homo sapiens). Description: Inhibition of recombinant DNA topoismerase1-mediated cleavage activity at 25 uM after 15 mins by […]. In a few lines:
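32P-labeled ON5/ON4 oligoduplex (50 fmol) incubated with purified recombinant topoisomerase I (220 fmol) ± compound (25 µM) at 37 °C for 15 min. Stopped with SDS (0.5% final), then proteinase K digestion (1 mg/mL final). Cleavage products resolved on 20% denaturing urea/polyacrylamide gel.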

A short description of assay [7]: Resistance ratio of IC50 for human camptothecin-resistant KBCPT100 cells to IC50 for human KB cells. In kind it is functional. In a few lines:
as §1

Assay [8] is described as follows: Antiproliferative activity against human camptothecin-resistant KBCPT100 cells after 72 hrs by […] blue dye assay. It counts as functional, cell-based. The following applies: KBCPT100, 72 h. The procedure, abridged:
as §1

For assay [9], the target named is T1, DNA topoisomerase 1 (Homo sapiens). The assay is described as follows: Inhibition of DNA topoisomerase 1 in human KB cells using [C14]thymidine assessed as protein-linked DNA breaks formation at 2.5 uM after 30 mins by […]. It counts as cell-based. In a few lines: (§2)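 KB cells labeled with [14C]thymidine for 24 h, then treated with compound (2.5 or 22.5 µM) at 37 °C. Protein-linked DNA breaks quantified by potassium-SDS co-precipitation.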

Assay [10] can be described thus: Antiproliferative activity against human VP16-resistant KB-7d cells overexpressing MRP after 72 hrs by […] blue dye assay. The settings on record: KB7D. In kind it is functional, cell-based. The procedure, abridged: as §1
Assay [11] deals with KB. The assay is described as follows: Antiproliferative activity against human KB cells after 72 hrs by […] blue dye assay. It counts as functional, cell-based. In a few lines:
as §1

In assay [12] the target is T1, DNA topoisomerase 1 (Homo sapiens). Description: Inhibition of DNA topoisomerase 1 in human KB cells using [C14]thymidine assessed as protein-linked DNA breaks formation at 22.5 uM after 30 mins by […]. In kind it is cell-based. The procedure, abridged:
as §2

The term pIC50 denotes −log10 of the IC50, conventionally taken in molar units.

pIC50: −log10 of the molar value. Activity calls are given as the source filed them. The calls are words filed in the database; no cut-off is given here.

`CC[C@@](O)(C(=O)NC(C)C)c1cc2n(c(=O)c1CO)Cc1c-2nc2ccccc2c1/C=N\c1ccc(N[C@@H]2c3cc4c(cc3[C@@H](c3cc(OC)c(O)c(OC)c3)[C@H]3C(=O)OC[C@@H]32)OCO4)cc1`: the “Ratio IC50” value amounted to 10 in the assay on KB [1] and 2.8 in assay [7]. Moreover, the inhibition entry in assay [2], in assay [4] and in assay [9] was “Active” throughout. In addition, the inhibition result in assay [3] and in assay [6] was “inactive” in each case. Also, the pIC50 in [5] is 7.24; in assay [8], 6.92; in [10], 7.30; in the assay with KB [11] it was 7.37.

In the case of `CC[C@@]1(O)C(=O)OCc2c1cc1n(c2=O)Cc2c-1nc1ccccc1c2/C=N\c1ccccc1N[C@@H]1c2cc3c(cc2[C@@H](c2cc(OC)c(O)c(OC)c2)[C@H]2C(=O)OC[C@@H]21)OCO3`, the inhibition result in [2], in assay [4] and in [9] was “Active” each time. For the same compound, the inhibition result in assay [3] and in assay [6] was “inactive” in each case. Also, the pIC50 was 7.15 in [5], 6.95 in [8], 7.15 in assay [10] and 7.43 in the assay with KB [11]. In [7], the “Ratio IC50” value is on record as 2.8.

As for `CC[C@@](O)(C(=O)NC(C)C)c1cc2n(c(=O)c1CO)Cc1c-2nc2ccccc2c1/C=N\c1ccccc1N[C@@H]1c2cc3c(cc2[C@@H](c2cc(OC)c(O)c(OC)c2)[C@H]2C(=O)OC[C@@H]21)OCO3`, the “Ratio IC50” value is listed as 8 in the assay on KB [1] and 2.8 in assay [7]. For the same compound, the inhibition result in [2] and in assay [4] was “Active” in each case. The inhibition result in assay [3] and in assay [6] was “inactive” throughout. For the same compound, the pIC50 in assay [5] was 6.85; in assay [8], 6.69; in assay [10] it was 7.21; in the assay with KB [11], 7.22. Further, in [12], the fold change (FC) turned out to be 7.

Turning to `CC[C@@]1(O)C(=O)OCc2c1cc1n(c2=O)Cc2c-1nc1ccccc1c2/C=N\c1ccc(N[C@@H]2c3cc4c(cc3[C@@H](c3cc(OC)c(O)c(OC)c3)[C@H]3C(=O)OC[C@@H]32)OCO4)cc1`, the inhibition result in assay [2], in assay [4] and in assay [9] was “Active” in each case. The inhibition entry in assay [3] and in [6] was “inactive” each time. Besides, the pIC50 in assay [5] was 7.36; in [8], 7.02; in [10] it was 7.43; in the assay with KB [11], 7.61. The “Ratio IC50” value in assay [7] amounted to 2.8.

Consider `COc1cc([C@@H]2c3cc4c(cc3[C@@H](O[C@@H]3O[C@@H]5CO[C@@H](C)O[C@H]5[C@H](O)[C@H]3O)[C@H]3COC(=O)[C@H]23)OCO4)cc(OC)c1O` [ETOPOSIDE], for which the negative logarithm of the IC50 (pIC50) in assay [5] was 6.43; in [8], 6.47; in [10], 4.26; in the assay with KB [11] it was 6.32.

For `CC[C@@]1(O)C(=O)OCc2c1cc1n(c2=O)Cc2cc3ccccc3nc2-1` [CAMPTOTHECIN], the pIC50 in assay [5] is 7.62; in [8], 6.37; in assay [10], 8.17; with KB [11], 8.06. In addition, the “Ratio IC50” value in [7] turned out to be 48.

These data come from ChEMBL document CHEMBL2157971, “Antitumor agents 294. Novel E-ring-modified camptothecin-4β-anilino-4'-O-demethyl-epipodophyllotoxin conjugates as DNA topoisomerase I inhibitors and cytotoxic agents” (Bioorg Med Chem, 2012).
